ChEMBL document CHEMBL2086305 (Eur J Med Chem, 2012)
Activity calls are given as the source filed them. No cut-off for these calls is given here.

Experiments:
[1] = test system: Rattus norvegicus; assay: Antithrombotic activity in Sprague-Dawley rat venous thrombosis model assessed as thrombus dry weight administered via gastric tube qd for 3 days after 2 hrs of last post dose
[2] = Antiplatelet activity against rabbit platelets assessed as inhibition of thrombin-induced platelet aggregation; type: functional, cell-based; settings: Oryctolagus cuniculus
[3] = (§1) Antiplatelet activity against rabbit platelets assessed as inhibition of ADP-induced platelet aggregation; type: functional, cell-based; settings: Oryctolagus cuniculus
[4] = test system: Platelet; assay: as §1; type: functional, cell-based; settings: Oryctolagus cuniculus
[5] = test system: Rattus norvegicus; assay: Drug metabolism in Sprague-Dawley rat plasma assessed as HTMP level at 20 mg/kg, administered via gastric tube after 1.5 hrs; type: ADME, organism-based; parameters: dose 20 mg/kg; settings: in vivo, po
Outline: (§2)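 Female Sprague-Dawley rats received 20 mg/kg. Whole blood was collected at 0.167–6 h and mixed with 4% formic acid. Samples were precipitated with acetonitrile and stored at −70 °C.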

[6] = test system: Rattus norvegicus; assay: Drug metabolism in Sprague-Dawley rat plasma assessed as HTMP level at 20 mg/kg, administered via gastric tube after 0.25 hrs; type: ADME, organism-based; parameters: dose 20 mg/kg; settings: in vivo, po
Outline: as §2

[7] = test system: Rattus norvegicus; assay: Drug metabolism in Sprague-Dawley rat plasma assessed as dabigatran level at 20 mg/kg, administered via gastric tube after 1.5 hrs; type: ADME, organism-based; parameters: dose 20 mg/kg; settings: in vivo, po
Outline: as §2

[8] = test system: Rattus norvegicus; assay: Drug metabolism in Sprague-Dawley rat plasma assessed as HTMP level at 20 mg/kg, administered via gastric tube after 0.5 hrs; type: ADME, organism-based; parameters: dose 20 mg/kg; settings: in vivo, po
Outline: as §2

[9] = test system: Rattus norvegicus; assay: Drug metabolism in Sprague-Dawley rat plasma assessed as dabigatran level at 20 mg/kg, administered via gastric tube after 2 hrs; type: ADME, organism-based; parameters: dose 20 mg/kg; settings: in vivo, po
Outline: as §2

[10] = test system: Rattus norvegicus; assay: Drug metabolism in Sprague-Dawley rat plasma assessed as HTMP level at 20 mg/kg, administered via gastric tube after 1 hr; type: ADME, organism-based; parameters: dose 20 mg/kg; settings: in vivo, po
Outline: as §2

[11] = test system: Rattus norvegicus; assay: Drug metabolism in Sprague-Dawley rat plasma assessed as dabigatran level at 20 mg/kg, administered via gastric tube after 0.167 hrs; type: ADME, organism-based; parameters: dose 20 mg/kg; settings: in vivo, po
Outline: as §2

[12] = test system: Rattus norvegicus; assay: Drug metabolism in Sprague-Dawley rat plasma assessed as dabigatran level at 20 mg/kg, administered via gastric tube after 6 hrs; type: ADME, organism-based; parameters: dose 20 mg/kg; settings: in vivo, po
Outline: as §2

[13] = test system: Rattus norvegicus; assay: Drug metabolism in Sprague-Dawley rat plasma assessed as dabigatran level at 20 mg/kg, administered via gastric tube after 0.25 hrs; type: ADME, organism-based; parameters: dose 20 mg/kg; settings: in vivo, po
Outline: as §2

[14] = test system: Rattus norvegicus; assay: Drug metabolism in Sprague-Dawley rat plasma assessed as HTMP level at 20 mg/kg, administered via gastric tube after 2 hrs; type: ADME, organism-based; parameters: dose 20 mg/kg; settings: in vivo, po
Outline: as §2

[15] = test system: Rattus norvegicus; assay: Toxicity in Sprague-Dawley rat assessed as adverse effect at 20 mg/kg, administered via gastric tube; type: organism-based; parameters: dose 20 mg/kg; settings: in vivo, po
[16] = test system: Rattus norvegicus; assay: Drug metabolism in Sprague-Dawley rat plasma assessed as dabigatran level at 20 mg/kg, administered via gastric tube after 1 hr; type: ADME, organism-based; parameters: dose 20 mg/kg; settings: in vivo, po
Outline: as §2

[17] = test system: Rattus norvegicus; assay: Drug metabolism in Sprague-Dawley rat plasma assessed as HTMP level at 20 mg/kg, administered via gastric tube after 4 hrs; type: ADME, organism-based; parameters: dose 20 mg/kg; settings: in vivo, po
Outline: as §2

[18] = test system: Rattus norvegicus; assay: Drug metabolism in Sprague-Dawley rat plasma assessed as HTMP level at 20 mg/kg, administered via gastric tube after 0.167 hrs; type: ADME, organism-based; parameters: dose 20 mg/kg; settings: in vivo, po
Outline: as §2

[19] = test system: Rattus norvegicus; assay: Drug metabolism in Sprague-Dawley rat plasma assessed as HTMP level at 20 mg/kg, administered via gastric tube after 6 hrs; type: ADME, organism-based; parameters: dose 20 mg/kg; settings: in vivo, po
Outline: as §2

[20] = test system: Rattus norvegicus; assay: Drug metabolism in Sprague-Dawley rat plasma assessed as dabigatran level at 20 mg/kg, administered via gastric tube after 4 hrs; type: ADME, organism-based; parameters: dose 20 mg/kg; settings: in vivo, po
Outline: as §2

[21] = test system: Rattus norvegicus; assay: Drug metabolism in Sprague-Dawley rat plasma assessed as dabigatran level at 20 mg/kg, administered via gastric tube after 0.5 hrs; type: ADME, organism-based; parameters: dose 20 mg/kg; settings: in vivo, po
Outline: as §2

## Cc1nc(C)c(COC(=O)CCN(C(=O)c2ccc3c(c2)nc(CNc2ccc(/C(N)=N\C(=O)OC(C)(C)C)cc2)n3C)c2ccccn2)nc1C
[1]
  ED50: 1.8 mg/kg
[2]
  IC50: 0.00313 µM

## Cc1nc(C)c(CO)nc1C
[3]
  IC50: 1670 µM
[1]
  ED50: 42.6 mg/kg
[2]
  IC50: 8410 µM

## Cc1nc(C)c(COC(=O)CCN(C(=O)c2ccc3c(c2)nc(CNc2ccc(/C(N)=N\C(=O)OC(C)C)cc2)n3C)c2ccccn2)nc1C
[2]
  IC50: 0.295 µM

## Cc1nc(C)c(COC(=O)CCN(C(=O)c2ccc3c(c2)nc(CNc2ccc(/C(N)=N\C(=O)OCc4ccccc4)cc2)n3C)c2ccccn2)nc1C
[2]
  IC50: 0.292 µM

## CCCCCCOC(=O)NC(=N)c1ccc(NCc2nc3cc(C(=O)N(CCC(=O)OCC)c4ccccn4)ccc3n2C)cc1 [DABIGATRAN ETEXILATE]
[4]
  inhibition: inactive
[1]
  ED50: 4.4 mg/kg
[2]
  IC50: 0.326 µM

## CCCCCOC(=O)/N=C(/N)c1ccc(NCc2nc3cc(C(=O)N(CCC(=O)OCc4nc(C)c(C)nc4C)c4ccccn4)ccc3n2C)cc1
[2]
  IC50: 0.0728 µM

## CCOC(=O)/N=C(/N)c1ccc(NCc2nc3cc(C(=O)N(CCC(=O)OCc4nc(C)c(C)nc4C)c4ccccn4)ccc3n2C)cc1
[2]
  IC50: 0.218 µM

## COC(=O)/N=C(/N)c1ccc(NCc2nc3cc(C(=O)N(CCC(=O)OCc4nc(C)c(C)nc4C)c4ccccn4)ccc3n2C)cc1
[2]
  IC50: 0.287 µM

## CCCCCCOC(=O)/N=C(/N)c1ccc(NCc2nc3cc(C(=O)N(CCC(=O)OCc4nc(C)c(C)nc4C)c4ccccn4)ccc3n2C)cc1
[5]
  Drug metabolism: 495 ng/mL
[6]
  Drug metabolism: 955 ng/mL
[7]
  Drug metabolism: 164 ng/mL
[8]
  Drug metabolism: 1075 ng/mL
[9]
  Drug metabolism: 152 ng/mL
[10]
  Drug metabolism: 938 ng/mL
[11]
  Drug metabolism: 109 ng/mL
[12]
  Drug metabolism: 18.2 ng/mL
[13]
  Drug metabolism: 245 ng/mL
[14]
  Drug metabolism: 430 ng/mL
[15]
  Activity: Non-toxic
[3]
  IC50: 4030 µM
[16]
  Drug metabolism: 264 ng/mL
[17]
  Drug metabolism: 188 ng/mL
[18]
  Drug metabolism: 423 ng/mL
[1]
  ED50: 2.1 mg/kg
[19]
  Drug metabolism: 93.3 ng/mL
[2]
  IC50: 0.0381 µM
[20]
  Drug metabolism: 67.3 ng/mL
[21]
  Drug metabolism: 252 ng/mL
